From ChEMBL document CHEMBL1124782, “DNA binding by antitumor anthracene derivatives” (J Med Chem, 1990) come the findings set out here.

Molecules are shown by their SMILES.

Data set [1] in a line: pKa value for amino group in the compound. It counts as physicochemical. In a few lines:
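0.2 mmol of compound, as free base or dihydrochloride, was dissolved in 0.0392 N HCl to give 1 mequiv acid beyond full protonation of the amino groups. The solution was stirred and titrated with 0.0242 N NaOH with pH monitoring. Macroscopic pKa was read at 0.5 equiv base per functional group. Poorly soluble material was titrated in very dilute solution.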

Data set [2] deals with Nucleic Acid. The experiment in a line: (§1) delta Tm value is the difference between Tm(melting temperature) for calf thymus DNA with drug and without drug(Tm = 71 degree C for DNA alone). The data set is classed as functional. Particulars: Bos taurus.
For data set [3], the system named is Nucleic Acid. As to the kind of experiment: Apparent binding constant (McGhee-von Hippel) was determined by using spectrophotometric titration. The data set is classed as nucleic-acid assay. To be noted: Bos taurus. In outline: (§2)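 Calf thymus DNA (<3% protein) titrated by UV-visible absorbance in 0.1 M NaCl, 0.01 M sodium phosphate, 0.001 M EDTA, pH 7.0. Drug stock about 2×10^-4 M. DNA prepared fresh at 5×10^-4 M (base pairs) for each titration. Free and bound drug extinction coefficients came from Beer's law plots. Bound/free data were fitted by McGhee-von Hippel equations or by a cubic spline derivative analysis.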

Data set [4] deals with Nucleic Acid. The experiment in a line: Cubic spline relative binding strength was determined by using spectrophotometric titration. It counts as nucleic-acid assay. Particulars: Bos taurus. In outline: as §2
Data set [5] concerns Nucleic Acid. The description is as §1. The data set is classed as nucleic-acid assay. Particulars: Bos taurus.

In general, ΔTm refers to the shift of the melting midpoint relative to a reference. On to `c1ccc2c(CNCCN3CCOCC3)c3ccccc3c(CNCCN3CCOCC3)c2c1`, for which the pKa was 3.85 in data set [1] (read-out: pKa1), 6.3 in data set [1] (read-out: pKa2), 7.5 in data set [1] (read-out: pKa3) and 8.5 in data set [1] (read-out: pKa4). Further, the ΔTm in the data set on Nucleic Acid [2] was determined as 5 °C.
With `C(=N\NC1=NCCN1)/c1c2ccccc2c(/C=N/NC2=NCCN2)c2ccccc12` [BISANTRENE], the pKa in data set [1] (read-out: pKa1) amounted to 6.8. The K app in the data set on Nucleic Acid [3] stood at 9.03 µM⁻¹. Further, in the data set with Nucleic Acid [4], the Relative binding was 1.03. Also, in the data set on Nucleic Acid [5], the thermal shift (ΔTm) was 19 °C.
Regarding `CNCCN(C)Cc1c2ccccc2c(CN(C)CCNC)c2ccccc12`, the ΔTm in the data set on Nucleic Acid [2] worked out at 3 °C.
In turn, `OCCCCCNCc1c2ccccc2c(CNCCCCCO)c2ccccc12` registered a pKa in data set [1] of 8. For the same molecule, the K app in the data set with Nucleic Acid [3] is 0.0532 µM⁻¹. Further, the Relative binding in the data set on Nucleic Acid [4] was determined as 0.84. In addition, in the data set on Nucleic Acid [5], the ΔTm was determined as 13 °C.
Take `CC(C)N(CCNCc1c2ccccc2c(CNCCN(C(C)C)C(C)C)c2ccccc12)C(C)C`: the ΔTm in the data set with Nucleic Acid [2] came to 9 °C.
Turning to `CN(C)CCN(C)Cc1c2ccccc2c(CN(C)CCN(C)C)c2ccccc12`, the pKa in data set [1] (read-out: pKa1) is 3.1; in data set [1] (read-out: pKa2), 4.2; in data set [1] (read-out: pKa3) it was 8.45; in data set [1] (read-out: pKa4), 9.45. Besides, in the data set with Nucleic Acid [2], the ΔTm came to 1 °C.
In the case of `CCN1CCCC(NCc2c3ccccc3c(CNC3CCCN(CC)C3)c3ccccc23)C1` (stereo not given), the pKa in data set [1] (read-out: pKa1) was found to be 2.4; in data set [1] (read-out: pKa2), 3; in data set [1] (read-out: pKa3), 5.2; in data set [1] (read-out: pKa4), 9.15. Besides, the K app with Nucleic Acid [3] amounted to 0.0605 µM⁻¹. In the data set with Nucleic Acid [4], the Relative binding was 0.75. Moreover, in the data set on Nucleic Acid [5], the ΔTm stood at 16 °C.
Consider `NCCNCc1c2ccccc2c(CNCCN)c2ccccc12`, for which, in the data set with Nucleic Acid [3], the K app stood at 0.27 µM⁻¹. This molecule had a Relative binding with Nucleic Acid [4] of 0.75. The ΔTm in the data set on Nucleic Acid [5] amounted to 14 °C.
Take `CN(C)CCNCc1c2ccccc2c(CNCCN(C)C)c2ccccc12`: the pKa in data set [1] (read-out: pKa1) came out at 3.9; in data set [1] (read-out: pKa2), 5.35; in data set [1] (read-out: pKa3), 8.4; in data set [1] (read-out: pKa4), 9.4. Besides, in the data set on Nucleic Acid [3], the K app is 0.1 µM⁻¹. Further, the Relative binding in the data set on Nucleic Acid [4] stood at 0.75. The ΔTm with Nucleic Acid [5] stood at 12 °C.
Turning to `CN1CCN=C1/C=C/c1c2ccccc2c(/C=C/C2=NCCN2)c2ccccc12`, the K app in the data set on Nucleic Acid [3] is 8.29 µM⁻¹. The molecule also showed a Relative binding in the data set on Nucleic Acid [4] of 1.08. Also, the ΔTm in the data set with Nucleic Acid [5] was more than 20 °C.
